Data on twelve molecules can be found in ChEMBL document CHEMBL2375264, “Potent naphthoquinones against antimony-sensitive and -resistant Leishmania parasites: synthesis of novel α- and nor-α-lapachone-based 1,2,3-triazoles by copper-catalyzed azide-alkyne cycloaddition” (Eur J Med Chem, 2013).

Data set [1] deals with Leishmania amazonensis. Description: Antileishmanial activity against antimony-sensitive Leishmania amazonensis MHOM/BR/1989/BA199 promastigote infected in Swiss mouse peritoneal macrophages after 72 hrs. To be noted: MHOM/BR/1989/BA199, 72 h. The data set is classed as functional, organism-based. The essentials:
(§1)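 Promastigotes of Sb(III)-sensitive and -resistant lines (resistant to Sb(III) up to 2700), maintained at 25 °C, pH 7.0, in α-MEM with 10% heat-inactivated FBS, kanamycin, ampicillin, L-glutamine, hemin and biopterin. Drugs dissolved in DMSO, diluted in α-MEM across a concentration range, final DMSO ≤0.2%.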

Data set [2] deals with Leishmania amazonensis. Put plainly: Antileishmanial activity against antimony-resistant Leishmania amazonensis MHOM/BR/1989/BA199 promastigote infected in Swiss mouse peritoneal macrophages after 72 hrs. It counts as functional, organism-based. The settings on record: MHOM/BR/1989/BA199, 72 h. An outline of the steps: as §1
Data set [3] can be described thus: Selectivity index, ratio of CC50 for Swiss mouse peritoneal macrophages to IC50 for antimony-sensitive Leishmania amazonensis MHOM/BR/1989/BA199 promastigote. It counts as functional. The essentials:
(§2)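 SI = CC50 / IC50. CC50 is from Swiss mouse peritoneal macrophages, read by MTT after lavage and 1 h adherence. […] Promastigotes grown in α-MEM with 10% heat-inactivated FBS, hemin and biopterin, pH 7.0, 25 °C. DMSO ≤0.2% final. Triplicate.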

Data set [4] concerns Leishmania infantum. Description: Ratio of potassium antimonyl tartrate IC50 to compound IC50 for antimony-sensitive Leishmania infantum MCAN/BR/2002/BH400 promastigote infected in Swiss mouse peritoneal macrophages. It counts as functional.
Data set [5] is described as follows: Cytotoxicity against Swiss mouse peritoneal macrophages after 24 hrs by MTT assay. The data set is classed as cell-based, Peritoneal macrophage cell. An outline of the steps:
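Macrophages from peritoneal lavage of Swiss mice with cold FBS-free RPMI-1640. Cells seeded at 4.0 × 10⁶/mL, adhered 1 h, non-adherent cells washed off. Compounds were DMSO stocks diluted in medium over a concentration range, final DMSO ≤0.2%. Viability read by MTT (5 mg/mL solution, 4 h further incubation). CC50 taken as the 50% cytotoxic concentration.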

The test system of data set [6] is Leishmania infantum. Put plainly: Antileishmanial activity against antimony-resistant Leishmania infantum MCAN/BR/2002/BH400 promastigote infected in Swiss mouse peritoneal macrophages after 72 hrs. The settings on record: MCAN/BR/2002/BH400, 72 h. It counts as functional, organism-based. The essentials:
as §1

Data set [7] deals with Leishmania amazonensis. Put plainly: Ratio of potassium antimonyl tartrate IC50 to compound IC50 for antimony-sensitive Leishmania amazonensis MHOM/BR/1989/BA199 promastigote infected in Swiss mouse peritoneal macrophages. It counts as functional.
A short description of data set [8]: Selectivity index, ratio of CC50 for Swiss mouse peritoneal macrophages to IC50 for antimony-resistant Leishmania amazonensis MHOM/BR/1989/BA199 promastigote. The data set is classed as functional. An outline of the steps: (§3)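 SI = CC50/IC50. CC50 comes from Swiss mouse peritoneal macrophages, harvested by lavage with cold RPMI-1640 lacking FBS. Cells seeded at 4.0 × 10⁶/mL, allowed to adhere 1 h, then washed free of non-adherent cells. Viability read by MTT (5 mg/mL stock, 4 h).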

Data set [9] is described as follows: Selectivity index, ratio of CC50 for Swiss mouse peritoneal macrophages to IC50 for antimony-resistant Leishmania infantum MCAN/BR/2002/BH400 promastigote. It counts as functional. An outline of the steps: as §3
Data set [10] deals with Leishmania infantum. Put plainly: Antileishmanial activity against antimony-sensitive Leishmania infantum MCAN/BR/2002/BH400 promastigote infected in Swiss mouse peritoneal macrophages after 72 hrs. The data set is classed as functional, organism-based. To be noted: MCAN/BR/2002/BH400, 72 h. The essentials: as §1
Data set [11] is described as follows: Selectivity index, ratio of CC50 for Swiss mouse peritoneal macrophages to IC50 for antimony-sensitive Leishmania infantum MCAN/BR/2002/BH400 promastigote. The data set is classed as functional. An outline of the steps:
as §2

pIC50: −log10 of the molar value. Some results are limits rather than exact numbers.

Regarding `O=C1C=C(n2cc(-c3ccccc3)nn2)C(=O)c2ccccc21`, the pIC50 (in general, −log10 of the IC50, conventionally taken in molar units) was 4.78 with Leishmania amazonensis [1], 5.10 with Leishmania amazonensis [2], 4.77 in the data set with Leishmania infantum [6] and 4.67 with Leishmania infantum [10]. Further, the “Ratio CC50/IC50” value in data set [3] came out at 0.61; in [8], 1.28; in data set [9], 0.59; in [11], 0.47. Moreover, the “Ratio IC50” value with Leishmania infantum [4] stood at 2; with Leishmania amazonensis [7] it was 2.2. Also, the half-maximal cytotoxic concentration (CC50) (usually the concentration giving 50% cytotoxicity) at 24 h in data set [5] came out at 10.2 µM.
Regarding `COc1ccc(-c2cn(C3=CC(=O)c4ccccc4C3=O)nn2)cc1`, the pIC50 in the data set on Leishmania amazonensis [1] was 4.46; in the data set on Leishmania amazonensis [2] it was 4.61; with Leishmania infantum [6], 4.73; in the data set on Leishmania infantum [10] it was 4.80. Moreover, the “Ratio CC50/IC50” value in data set [3] was determined as 0.49; in data set [8], 0.68; in data set [9], 0.9; in data set [11], 1.06. The “Ratio IC50” value with Leishmania infantum [4] worked out at 2; in the data set with Leishmania amazonensis [7] it was 2.2. The molecule further returned a cytotoxic concentration (CC50) at 24 h in data set [5] of 16.8 µM.
As to `O=C1C=C(n2cc(-c3ccc(Br)cc3)nn2)C(=O)c2ccccc21`, the pIC50 with Leishmania amazonensis [1] is 4.24; in the data set with Leishmania amazonensis [2], 4.30; in the data set with Leishmania infantum [6], 4.85; in the data set on Leishmania infantum [10], 4.76. Besides, the “Ratio CC50/IC50” value is given as 0.37 in data set [3], 0.43 in data set [8], 1.52 in [9] and 1.24 in data set [11]. Further, the “Ratio IC50” value with Leishmania infantum [4] is given as 2; in the data set with Leishmania amazonensis [7] it was 2.2. In data set [5], this molecule came in with a CC50 at 24 h of 21.4 µM.
`O=C1C=C(n2cc(-c3ccc([N+](=O)[O-])cc3)nn2)C(=O)c2ccccc21`: the negative logarithm of the IC50 (pIC50) in the data set on Leishmania amazonensis [1], with Leishmania amazonensis [2], in the data set with Leishmania infantum [6] and in the data set on Leishmania infantum [10] was below 4.00 throughout. For the same molecule, the “Ratio CC50/IC50” value in data set [3] and in data set [11] was below 0.5 in each case. Besides, the “Ratio IC50” value in the data set on Leishmania infantum [4] came to 2; in the data set with Leishmania amazonensis [7] it was 2.2. The CC50 at 24 h in data set [5] was found to be 50 µM.
For the molecule `Cc1ccc(-c2cn(C3=CC(=O)c4ccccc4C3=O)nn2)cc1`, the pIC50 in the data set on Leishmania amazonensis [1] was 4.67; in the data set on Leishmania amazonensis [2], 4.86; with Leishmania infantum [6] it was 4.87; with Leishmania infantum [10], 5.06. The “Ratio CC50/IC50” value in data set [3] was determined as 0.71; in [8], 1.1; in data set [9] it was 1.12; in data set [11], 1.72. Also, the “Ratio IC50” value with Leishmania infantum [4] is recorded as 2; with Leishmania amazonensis [7], 2.2. In addition, half-maximal cytotoxicity in data set [5] (CC50 at 24 h) was put at 15.2 µM.
Turning to `O=C1C=C(n2cc(CO)nn2)C(=O)c2ccccc21`, the pIC50 with Leishmania amazonensis [1] is 4.62; in the data set with Leishmania amazonensis [2], 4.67; in the data set with Leishmania infantum [6] it was 5.24; in the data set with Leishmania infantum [10], 4.41. The “Ratio CC50/IC50” value in data set [3] is recorded as 0.4; in data set [8], 0.45; in [9], 1.64; in data set [11] it was 0.24. Moreover, the results for the “Ratio IC50” value with Leishmania infantum [4] and with Leishmania amazonensis [7] were 2 and 2.2, respectively. Further, in data set [5], the CC50 at 24 h is 9.51 µM.
In the case of `CC1(C)OC2=C(C(=O)C(=O)c3ccccc32)C1n1cc(-c2ccc(F)cc2)nn1` (stereo not given), the negative-log IC50 (pIC50) in the data set with Leishmania amazonensis [1] is 5.33; in the data set with Leishmania amazonensis [2] it was 5.36; in the data set with Leishmania infantum [6], 5.31; with Leishmania infantum [10] it was 5.36. Moreover, the “Ratio CC50/IC50” value in [3] is 0.75; in data set [8], 0.8; in data set [9], 0.72; in [11] it was 0.81. In addition, the “Ratio IC50” value in the data set on Leishmania infantum [4] came out at 15.5; with Leishmania amazonensis [7], 23. In addition, the CC50 at 24 h in [5] was 3.52 µM.
For `CC1(C)OC2=C(C(=O)C(=O)c3ccccc32)C1n1cc(-c2ccc([N+](=O)[O-])cc2)nn1` (stereo not given), the pIC50 in the data set on Leishmania amazonensis [1] was 5.47; with Leishmania amazonensis [2], 5.53; in the data set with Leishmania infantum [6], 5.48; in the data set with Leishmania infantum [10], 5.49. Besides, the “Ratio CC50/IC50” value in data set [3] was 0.98; in [8], 1.35; in data set [9], 1.02; in data set [11] it was 1.03. In addition, the “Ratio IC50” value with Leishmania infantum [4] is listed as 15.5; with Leishmania amazonensis [7] it was 23. Besides, in data set [5], it took 3.35 µM to reach half-maximal cytotoxicity (CC50 at 24 h).
Take `COc1ccc(-c2cn(C3C4=C(OC3(C)C)c3ccccc3C(=O)C4=O)nn2)cc1` (stereo not given): the pIC50 with Leishmania amazonensis [1] was 5.41; with Leishmania amazonensis [2] it was 5.60; in the data set on Leishmania infantum [6], 5.27; with Leishmania infantum [10], 5.25. The “Ratio CC50/IC50” value stood at 1.13 in data set [3], 1.75 in data set [8], 0.81 in [9] and 0.78 in data set [11]. In addition, the “Ratio IC50” value in the data set with Leishmania infantum [4] was 15.5; in the data set with Leishmania amazonensis [7] it was 23. For the same molecule, the CC50 at 24 h in [5] is 4.36 µM.
As for `Cc1ccc(-c2cn(C3C4=C(OC3(C)C)c3ccccc3C(=O)C4=O)nn2)cc1` (stereo not given), the pIC50 was 5.42 with Leishmania amazonensis [1], 5.46 in the data set with Leishmania amazonensis [2], 5.51 with Leishmania infantum [6] and 5.47 in the data set with Leishmania infantum [10]. Besides, the “Ratio CC50/IC50” value in data set [3] is given as 0.87; in data set [8], 0.95; in data set [9], 1.07; in data set [11], 0.98. Besides, the “Ratio IC50” value with Leishmania infantum [4] was found to be 15.5; in the data set with Leishmania amazonensis [7], 23. Besides, the CC50 at 24 h in [5] is 3.31 µM.
With `O=C1C=C(n2cc(CN3C(=O)c4ccccc4C3=O)nn2)C(=O)c2ccccc21`, the pIC50 in the data set on Leishmania amazonensis [1] was 4.30; in the data set on Leishmania amazonensis [2] it was 4.40; in the data set on Leishmania infantum [6], 5.07; with Leishmania infantum [10], 4.38. Moreover, the “Ratio CC50/IC50” value in data set [3] was 0.11; in [8], 0.13; in data set [9], 0.64; in data set [11], 0.13. In addition, the “Ratio IC50” value in the data set on Leishmania infantum [4] is 2; with Leishmania amazonensis [7], 2.2. In data set [5], this molecule showed a CC50 at 24 h of 5.39 µM.
`CC1(C)OC2=C(C(=O)C(=O)c3ccccc32)C1n1cc(-c2ccccc2)nn1` (stereo not given): the pIC50 is 5.95 in the data set with Leishmania amazonensis [1], 5.99 in the data set on Leishmania amazonensis [2], 5.98 in the data set with Leishmania infantum [6] and 6.00 in the data set on Leishmania infantum [10]. Further, the “Ratio CC50/IC50” value is recorded as 3.08 in data set [3], 3.32 in data set [8], 3.29 in data set [9] and 3.42 in data set [11]. Further, the figures for the “Ratio IC50” value in the data set on Leishmania infantum [4] and in the data set with Leishmania amazonensis [7] were 15.5 and 23, respectively. For the same molecule, in [5], the midpoint of cytotoxicity, the CC50 at 24 h, lay at 3.42 µM.
